# From ChEMBL document CHEMBL1125297, “Synthesis and biologic activity of 2'-fluoro-2-halo derivatives of 9-beta-D-arabinofuranosyladenine” (J Med Chem, 1992)
# Columns and labels:
# [1] = system: HEp-2; experiment: Compound was tested for cytotoxicity against HEp-2 cell lines; format: functional, cell-based; details: Homo sapiens
# Summary of the method: (§1)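 Cell-proliferation assay run against each named cell line. The value is the concentration that holds proliferation at 50% of untreated controls.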
# [2] = system: L1210; experiment: Compound was tested for cytotoxicity against L1210 cell lines; format: functional, cell-based; details: Mus musculus; summary of the method: as §1
# [3] = system: CCRF-CEM; experiment: Compound was tested for cytotoxicity against CCRF-CEM cell lines; format: functional, cell-based; details: Homo sapiens; summary of the method: as §1
# [4] = system: Mus musculus; experiment: Tumor-free survivors of P388 leukemia infected mice was measured after ip administration of 25 mg/kg in 6 mice; format: functional; details: route intraperitoneal
# Summary of the method: (§2)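 CD2F1 mice received 10⁶ P388 leukemia cells ip on day 0 and were then dosed ip in mg/kg per dose, at or below the LD10. Tumor-free survivors were scored among the treated group.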
# [5] = system: Mus musculus; experiment: In Vivo increase in life span of dying mice implanted ip with 10E6 P388 leukemia, after ip administration of 100 mg/kg; format: functional; details: route intraperitoneal
# Summary of the method: (§3)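 CD2F1 mice implanted ip with 10⁶ P388 leukemia cells on day 0. Treatment ip, doses given as mg/kg per dose and kept at or below the LD10. Read-out is increase in life span against untreated controls.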
# [6] = system: Mus musculus; experiment: Log chance in viable tumor cells population was measured after intraperitoneal administration of 100 mg/kg; format: functional
# Summary of the method: (§4)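 CD2F1 mice were implanted ip with 10⁶ P388 leukemia cells on day 0, then treated ip. Doses are mg/kg per dose, kept at or below LD₁₀. Read-out is the log change in viable tumor cells from start to end of therapy, based on the median day of death among the animals that died.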
# [7] = system: Mus musculus; experiment: Tumor-free survivors of P388 leukemia infected mice was measured after ip administration of 100 mg/kg in 3 mice; format: functional; details: route intraperitoneal; summary of the method: as §2
# [8] = system: Mus musculus; experiment: Log chance in viable tumor cells population was measured after intraperitoneal administration of 25 mg/kg; format: functional; summary of the method: as §4
# [9] = system: K562; experiment: Compound was tested for cytotoxicity against K562 cell lines; format: functional, cell-based; details: Homo sapiens; summary of the method: as §1
# [10] = system: Mus musculus; experiment: In Vivo increase in life span of dying mice implanted ip with 10E6 P388 leukemia, after ip administration of 25 mg/kg; format: functional; details: route intraperitoneal; summary of the method: as §3
# [11] = system: Mus musculus; experiment: Log change in viable tumor cells population was measured at end of therapy when compared to start of therapy at dose 50 mg/kg; format: functional; summary of the method: as §4
# [12] = system: Mus musculus; experiment: Tumor-free survivors of P388 leukemia infected mice was measured after ip administration of 30 mg/kg in 6 mice; format: functional; details: route intraperitoneal; summary of the method: as §2
# [13] = system: Mus musculus; experiment: Log change in viable tumor cells population was measured at end of therapy when compared to start of therapy at dose 30 mg/kg; format: functional; summary of the method: as §4
# [14] = system: Mus musculus; experiment: Log change in viable tumor cells population was measured at end of therapy when compared to start of therapy at dose 200 mg/kg; format: functional; summary of the method: as §4
# [15] = system: Mus musculus; experiment: In Vivo increase in life span of dying mice implanted ip with 10E6 P388 leukemia, after ip administration of 50 mg/kg; format: functional; details: route intraperitoneal; summary of the method: as §3
# [16] = system: Mus musculus; experiment: Tumor-free survivors of P388 leukemia infected mice was measured after ip administration of 200 mg/kg in 6 mice; format: functional; details: route intraperitoneal; summary of the method: as §2
# [17] = system: Mus musculus; experiment: Tumor-free survivors of P388 leukemia infected mice was measured after ip administration of 50 mg/kg in 6 mice; format: functional; details: route intraperitoneal; summary of the method: as §2
# [18] = system: Mus musculus; experiment: In Vivo increase in life span of dying mice implanted ip with 10E6 P388 leukemia, after ip administration of 30 mg/kg; format: functional; details: route intraperitoneal; summary of the method: as §3
# [19] = system: Mus musculus; experiment: In Vivo increase in life span of dying mice implanted ip with 10E6 P388 leukemia, after ip administration of 200 mg/kg; format: functional; details: route intraperitoneal; summary of the method: as §3
# [20] = system: Mus musculus; experiment: Tumor-free survivors of P388 leukemia infected mice was measured after ip administration of 20 mg/kg in 6 mice; format: functional; details: route intraperitoneal; summary of the method: as §2
# [21] = system: Mus musculus; experiment: Tumor-free survivors of P388 leukemia infected mice was measured after ip administration of 200 mg/kg in 3 mice; format: functional; details: route intraperitoneal; summary of the method: as §2
# [22] = system: Mus musculus; experiment: Log chance in viable tumor cells population was measured after intraperitoneal administration of 200 mg/kg; format: functional; summary of the method: as §4
# [23] = system: Mus musculus; experiment: In Vivo increase in life span of dying mice implanted ip with 10E6 P388 leukemia, after ip administration of 20 mg/kg; format: functional; details: route intraperitoneal; summary of the method: as §3
# [24] = system: Mus musculus; experiment: Log chance in viable tumor cells population was measured after intraperitoneal administration of 20 mg/kg; format: functional; summary of the method: as §4
# [25] = system: Mus musculus; experiment: Tumor-free survivors of P388 leukemia infected mice was measured after ip administration of 100 mg/kg in 5 mice; format: functional; details: route intraperitoneal; summary of the method: as §2
# [26] = system: Mus musculus; experiment: Tumor-free survivors of P388 leukemia infected mice was measured after ip administration of 25 mg/kg in 5 mice; format: functional; details: route intraperitoneal; summary of the method: as §2
SMILES,IC50 [1] [nM],IC50 [2] [nM],IC50 [3] [nM],IC50 [9] [nM],other results
Nc1nc(F)nc2c1ncn2[C@H]1C[C@H](O)[C@@H](CO)O1,200,900,200,–,–
Nc1nc(F)nc2c1ncn2[C@@H]1O[C@H](CO)[C@@H](O)[C@@H]1F,340,380,140,300,Tumor free survivors [4]: 0; ILS at 100 mg/kg [5]: 63%; Log change [6]: -1.8; Tumor free survivors [7]: 0; Log change [8]: -0.1; ILS at 25 mg/kg [10]: 81%
Nc1nc(Cl)nc2c1ncn2[C@@H]1O[C@H](CO)[C@@H](O)[C@H]1O,3000,< 3000,10000,–,–
Nc1nc(Br)nc2c1ncn2[C@@H]1O[C@H](CO)[C@@H](O)[C@H]1F,220,260,20,50,Log change [11]: 1.6; Tumor free survivors [12]: 0; Log change [13]: -1; Log change [14]: 0.1; ILS at 50 mg/kg [15]: 41%; Tumor free survivors [16]: 0; Tumor free survivors [17]: 0; ILS at 30 mg/kg [18]: 100%; ILS at 200 mg/kg [19]: 33%
Nc1nc(Br)nc2c1ncn2[C@H]1C[C@H](O)[C@@H](CO)O1,20,900,20,–,–
Nc1nc(Br)nc2c1ncn2C1O[C@H](CO)[C@@H](O)[C@H]1O (some centres not stated),4000,3000,–,–,–
Nc1nc(Cl)nc2c1ncn2[C@H]1C[C@H](O)[C@@H](CO)O1 [CLADRIBINE],30,70,3,–,–
Nc1nc(Cl)nc2c1ncn2[C@@H]1O[C@H](CO)[C@@H](O)[C@@H]1F [CLOFARABINE],12,230,50,3,ILS at 100 mg/kg [5]: 38%; Tumor free survivors [20]: 1; Tumor free survivors [21]: 0; Log change [22]: -1.6; ILS at 20 mg/kg [23]: 220%; Log change [6]: -0.3; Log change [24]: -6.6; Tumor free survivors [25]: 0; Tumor free survivors [26]: 0; Log change [8]: -2.8; ILS at 200 mg/kg [19]: 59%; ILS at 25 mg/kg [10]: 118%
Nc1nc(F)nc2c1ncn2[C@@H]1O[C@H](CO)[C@@H](O)[C@@H]1O [FLUDARABINE],9000,3000,400,150,–
